The list is not random: actives were taken first. Their share in the collection is about 0.95%.
ASAP1 inh = inhibitors of human ASAP1 ArfGAP activity; ASAP1-stimulated ARF1 GTP hydrolysis, GDP FP detection; inhibition, % at 16.5 µM; 0.19% of 360,000 active; AID 624377; in the data active = inhibition above about 25%
CSN deneddyl inh = inhibitors of human CSN-mediated cullin deneddylation. Q92905. Purified CSN, SCF-Nedd8-OG deneddylation, fluorescence polarization. inhibition, % at 12.5 µM. 0.38% of 360,000 active. AID 651999;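 active = pattern-corrected inhibition above about 35%, with an unprinted fluorescence ratio check between 0.5 and 1.5, limit read from the data, passing the limit was not always enough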
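Detection – fluorescence polarization · System – HEK293T-derived human Csn5 enzyme · Controls – substrate-only high control, full reaction low control · Timing – 90 min, room temperature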
ARFGAP1 inh = rat ARFGAP1 inhibition | inhibition, % at 16.5 µM | Arfgap1-stimulated ARF1 GTP hydrolysis, GDP FP detection | 0.26% of 360,000 active;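 active = inhibition above a per-plate limit, mean inhibition of low control wells plus 3 SD, cut at about 25% in these data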
Target sequence (Q62848 1-136 limits assumed): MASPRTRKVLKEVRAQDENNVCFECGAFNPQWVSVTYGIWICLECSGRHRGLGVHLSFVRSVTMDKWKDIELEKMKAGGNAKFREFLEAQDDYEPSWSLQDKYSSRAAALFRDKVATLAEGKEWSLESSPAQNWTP
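Material: rat Arfgap1 GAP domain (His6, aa 1-136), purified enzyme. Also added: human ARF1(Δ1-17)-GTP substrate. Compound dosing: 16.5 µM single point, 1.26% DMSO. Timing: enzyme reaction 120 min at 25 °C after 20 min preincubation. Signal: GDP detection by fluorescence polarization. Read-out basis: percent inhibition of GAP-stimulated GDP formation, scaled between DMSO and no-Arfgap1 medians.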
HNF4A DNA FP = change in binding of human HNF4 alpha to DNA; AID 1224865; 0.3% of 360,000 active; activity change, % at 10 µM; P41235; HNF4a-FITC DNA binding, fluorescence polarization, 1 h; in the data active = activity change above about 30%, passing the limit was not always enough
ARFGAP1 inh conf = rat ARFGAP1 inhibition, confirmed; shares compounds with ARFGAP1 inh; ARFGAP1-stimulated ARF1 GTP hydrolysis, GDP tracer FP; inhibition, % at 16.5 µM; 30% of 890 active;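 active = average inhibition over triplicates above the hit cutoff set in the earlier primary screen, cut at about 25% in these data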
Target sequence (Q62848 whole entry, looked up): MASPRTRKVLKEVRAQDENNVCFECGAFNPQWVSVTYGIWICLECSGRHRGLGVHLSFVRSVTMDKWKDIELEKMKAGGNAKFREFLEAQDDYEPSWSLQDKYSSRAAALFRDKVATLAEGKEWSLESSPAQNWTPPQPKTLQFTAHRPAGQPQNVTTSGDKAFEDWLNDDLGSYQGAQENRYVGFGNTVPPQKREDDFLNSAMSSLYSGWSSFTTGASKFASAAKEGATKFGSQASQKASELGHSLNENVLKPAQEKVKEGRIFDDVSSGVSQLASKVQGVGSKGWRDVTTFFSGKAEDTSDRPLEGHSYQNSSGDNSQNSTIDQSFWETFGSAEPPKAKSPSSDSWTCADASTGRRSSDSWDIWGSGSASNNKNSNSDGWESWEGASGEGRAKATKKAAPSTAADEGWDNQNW
Hits are given with their value; 0 = inactive; - = not tested or not shown.

SMILES	ASAP1 inh	CSN deneddyl inh	ARFGAP1 inh	HNF4A DNA FP	ARFGAP1 inh conf
Cc1c(C(=O)NN)nn(-c2ccc(Cl)cc2)c(=O)c1C#N	0	0	24.6	0	0
COC(=O)c1c(C)nc2ccccc2c1-c1ccccc1	0	0	0	0	-
O=C(O)CC1(C(=O)O)CC2C=CC1C2 (stereo not drawn)	0	0	25.3	0	0
CCCCn1c(/N=C/c2ccc3c(c2)OCO3)nc2ccccc21	0	0	0	0	-
CCOc1ccc(Cl)cc1-c1cc(C(=O)Nc2cc(OC)ccc2OC)[nH]n1	-	0	-	0	-
O=C(Oc1cccnc1)c1ccccc1[N+](=O)[O-]	0	0	25	0	0
Fc1ccc(Nc2ccnc(Nc3ccc(F)cc3)n2)cc1	0	0	25	0	0
COc1ccc(O)c(/C=N/Nc2nc(Nc3ccccc3)nc(-n3nc(C)cc3C)n2)c1	0	0	39.3	0	0
CCCN(CCC)CCNC(=O)c1cc2c(-c3ccc(Cl)cc3)nn(C)c2s1	0	0	28	0	0
COCCN(Cc1ccc(C)c(Br)c1)C(=O)Cn1cnc(S(=O)(=O)N2CCCC2)c1	0	0	0	0	-
CCCc1cc(=O)oc2cc(C)cc(OCC(=O)Nc3ccc(CN4CCOCC4)cc3)c12	0	0	0	0	-
Cc1cccc(Nc2nc(-c3ccc4c(c3)OCCO4)cs2)c1	0	0	26	0	0
CC(=O)NS(=O)(=O)c1ccc(NC(=O)/C=C/c2cn(-c3ccccc3)nc2-c2ccccc2)cc1	0	0	0	0	-
O=C(Nc1ccc(S(=O)(=O)N2CCOCC2)cc1)c1cc(-c2cc(Cl)ccc2O)n[nH]1	0	0	41	0	29
CCn1c(C2CCN(Cc3ccccc3)CC2)n[nH]c1=S	0	0	0	0	-
COc1ccc(CN(CCC(c2ccccc2)c2ccc(OC(C)C)cc2)C(=O)CCl)cc1OC (stereo not drawn)	0	0	0	0	-
CC(C)(C)c1cc[n+](-c2nc([O-])sc2C=O)cc1	0	0	27	0	0
C=CCNC(=O)/C(C#N)=C/c1ccc(C)o1	0	0	0	0	-
CN(C)C1=NCCN1CCC1CCCCC1	0	0	0	0	-
CCOCCCNC(=O)C1CCCN(S(=O)(=O)c2ccc(-n3cnnn3)cc2)C1 (stereo not drawn)	0	0	0	0	-
CN1CCN(c2ccc(Cl)cc2NC(=O)/C=C/c2cccc(F)c2)CC1	0	0	31	0	0
COc1ccc(NC(=O)NNC(=O)COc2ccc3cc(Br)ccc3c2)cc1OC	0	0	51	0	85
O=C(NCCCN1CCOCC1)c1ccc(NC(=O)C2COc3ccccc3O2)cc1 (stereo not drawn)	0	0	0	0	-
Cc1nn(-c2ccccc2)c(N)c1N=Nc1cccc(S(=O)(=O)N2CCOCC2)c1	0	0	29	0	0
CC(=O)Nc1ccc(NC(=O)c2cc(=O)c3cc(C)c(C)cc3o2)cc1	0	0	29	0	0
SMILES	ASAP1 inh	CSN deneddyl inh	ARFGAP1 inh	HNF4A DNA FP	ARFGAP1 inh conf
COc1ccc(CCNC(=S)N2CCN(S(=O)(=O)c3ccc(C)cc3)CC2)cc1	0	0	27	0	0
Cc1nnc(SCCC(=O)Nc2ccccc2Cl)o1	0	0	0	0	-
COC(=O)[C@@H](Cc1c[nH]c2ccccc12)NC(=O)C1CCCN(S(=O)(=O)c2ccc(C)cc2)C1 (stereo partly drawn)	0	0	0	0	-
Cc1ccc(NC(=O)N2CC(C)OC(C)C2)cc1[N+](=O)[O-] (stereo not drawn)	0	-	33	-	0
COc1ccc([C@H]2C[C@@H](n3cc(COC(=O)c4ccccc4)nn3)[C@H](O)CN2C(=O)C2CCCCC2)cc1	0	0	26.2	0	0
CC(=C/C(=O)O)/C(=C\c1ccc(Br)o1)C(=O)O	0	0	0	0	-
Cn1c(=O)c2cc(NC(=O)NCc3ccccc3)ccc2n1Cc1cccc(C(F)(F)F)c1	0	0	0	0	-
CC(C)c1ccc(N=C2N=C(N)c3ccccc32)cc1	0	0	0	0	-
COc1ccc(-n2ccn(CC(=O)Nc3ccccc3OC)c(=O)c2=O)cc1	0	0	0	0	-
CN(Cc1ccco1)C(=O)C1CCC(=O)N(CCc2cccc(F)c2)C1 (stereo not drawn)	0	0	0	0	-
COc1ccc(CC(=O)NNS(=O)(=O)c2ccc(F)cc2)cc1OC	0	0	0	0	-
COc1ccccc1Nc1nc2c(s1)CCC2	0	0	0	0	-
Cc1ccc(Nc2nc3ccccc3c(=O)s2)cc1C	0	0	0	0	-
NC(Cc1ccc(C(F)(F)F)cc1)c1csc(NC(=O)Nc2ccccc2Cc2ccccc2)n1 (stereo not drawn)	0	0	33	0	0
CCCN(CCC)CCCNC(=O)c1cc2c(-c3ccc(OC)c(OC)c3)nn(C)c2s1	0	0	47	0	85
CCCN1CCCCC(NC(=O)c2ccc(C)cc2C)C1=O (stereo not drawn)	0	-	0	-	-
CCC(C)NC(=O)CN1C(=O)c2cccc3cccc1c23 (stereo not drawn)	0	0	0	0	-
COC(=O)[C@]12C[C@H](CC(=O)N3CCC(c4ccccc4)CC3)C(=O)N(Cc3ccccc3)C1=C[C@H](C(C)(C)C)O[C@@H]2C	0	-	0	-	-
CCNC(=O)O[C@@H]1C=C[C@@H](C#Cc2ccc(C(C)(C)C)cc2)O[C@@H]1COC(C)=O	0	-	0	-	-
CCOc1ccc2oc(C(=O)OCC(=O)N3CCCC(C)C3)c(C)c2c1 (stereo not drawn)	0	0	33.3	0	33.3
O=C(c1cccc(NS(=O)(=O)c2ccc(Br)cc2)c1)N1CCN(c2ccccc2O)CC1	0	0	0	0	-
CCOC(=O)c1cc(NC(=O)Nc2ccc(Br)cc2)c(C)nc1C	0	0	0	0	-
Cc1ccc(NC(=O)CSc2nnc(CNC(=O)C34CC5CC(CC(C5)C3)C4)n2-c2ccc(F)cc2)cc1	0	0	28.6	0	0
Oc1ccc(NC(=S)N=Nc2c(O)[nH]c3ccc(Br)cc23)cc1	0	0	29	0	0
COc1ccc(CCNC(=O)CN(c2ccccc2OC)S(C)(=O)=O)cc1	0	0	28.2	0	0
SMILES	ASAP1 inh	CSN deneddyl inh	ARFGAP1 inh	HNF4A DNA FP	ARFGAP1 inh conf
O=C(Cc1n[nH]c(=O)c2ccccc12)OCC(=O)c1ccccc1	0	0	0	0	-
COc1ccc(-c2nnc(SCc3ccccc3F)o2)cc1OC	0	0	0	0	-
CCOc1ccc(Cl)cc1-c1cc(C(=O)Nc2ccc(OC)cc2OC)[nH]n1	0	0	60	0	121
O=C(Nc1nc(-c2ccccc2)cs1)c1cccnc1	0	0	0	0	-
COc1ccc(NC(=O)c2ccc3c(=O)n(-c4ccc(OC)cc4OC)c(=S)[nH]c3c2)cc1	0	0	0	0	-
Cc1c(C(=O)OCC(=O)N2CC(C)OC(C)C2)oc2ccc(Br)cc12 (stereo not drawn)	0	0	0	0	-
COc1ccc2c(c1)CC/C(=C\c1ccc(OC)c(Cn3cccn3)c1)C2=O	0	0	0	0	-
